Laboratory results reported in ChEMBL document CHEMBL1157912, “Impact of nature and length of linker incorporated in agonists on toll-like receptor 9-mediated immune responses” (J Med Chem, 2010).
Calls of active or inactive are those of the source. No cut-off for these calls is given here.

Key:
[1] = tested on: Mus musculus; experiment: Immunostimulatory activity in C57BL/6 mouse assessed as increase in serum IL12 level at 1 mg/kg, sc after 2 hrs by ELISA; type: functional, organism-based; design: dose 1 mg/kg
Summary of the method: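 Female C57BL/6 mice (n=3) received a single subcutaneous agonist dose of 1 mg/kg. Blood was taken by retro-orbital bleeding 2 h later, and serum IL-12 was measured by sandwich ELISA. Values are the mean of three mice ± SD.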

[2] = molecular target: T1, Toll-like receptor 9 (Homo sapiens) (UniProt Q9NR96); experiment: Induction of TLR9-mediated human B cell proliferation assessed as [3H]thymidine uptake after 56 hrs by scintillation counting
T1 sequence (whole entry): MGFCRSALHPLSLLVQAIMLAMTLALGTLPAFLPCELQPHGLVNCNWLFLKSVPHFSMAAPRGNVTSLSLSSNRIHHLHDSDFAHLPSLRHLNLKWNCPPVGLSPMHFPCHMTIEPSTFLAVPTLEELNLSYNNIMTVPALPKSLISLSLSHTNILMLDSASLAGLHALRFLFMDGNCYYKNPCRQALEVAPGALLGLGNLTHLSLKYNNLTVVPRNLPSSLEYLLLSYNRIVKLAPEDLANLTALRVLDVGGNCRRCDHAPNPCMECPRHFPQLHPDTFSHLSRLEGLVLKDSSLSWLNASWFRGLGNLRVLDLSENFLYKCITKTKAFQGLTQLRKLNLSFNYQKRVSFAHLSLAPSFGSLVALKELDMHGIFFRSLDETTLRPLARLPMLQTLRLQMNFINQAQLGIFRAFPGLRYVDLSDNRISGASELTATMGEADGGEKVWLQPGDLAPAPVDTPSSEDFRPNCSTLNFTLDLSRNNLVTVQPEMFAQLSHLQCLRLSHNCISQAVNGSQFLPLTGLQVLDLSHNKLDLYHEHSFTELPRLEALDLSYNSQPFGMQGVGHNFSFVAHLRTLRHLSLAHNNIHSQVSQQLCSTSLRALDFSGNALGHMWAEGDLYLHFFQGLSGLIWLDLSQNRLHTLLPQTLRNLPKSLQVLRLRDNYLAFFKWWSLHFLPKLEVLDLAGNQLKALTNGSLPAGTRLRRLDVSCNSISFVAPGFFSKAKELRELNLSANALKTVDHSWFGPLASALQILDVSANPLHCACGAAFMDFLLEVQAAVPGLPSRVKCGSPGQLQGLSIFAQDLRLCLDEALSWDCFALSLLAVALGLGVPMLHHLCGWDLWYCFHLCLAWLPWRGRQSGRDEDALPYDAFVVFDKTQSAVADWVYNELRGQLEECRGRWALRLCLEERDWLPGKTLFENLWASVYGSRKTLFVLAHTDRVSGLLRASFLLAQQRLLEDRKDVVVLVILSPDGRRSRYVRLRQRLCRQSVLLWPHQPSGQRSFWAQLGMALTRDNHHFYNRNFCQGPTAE
Summary of the method: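 B cells were purified from human PBMCs (healthy volunteers), about 1 × 10⁵ cells, and stimulated with various agonist concentrations for 56 h. Cells were then pulsed with 0.75 μCi [³H]-thymidine and harvested 16 h later. Incorporation was counted by scintillation and reported as cpm.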

[3] = molecular target: T2, Toll-like receptor 9 (Mus musculus) (UniProt Q9EQU3); experiment: Induction of TLR9-mediated IL12 production in C57BL/6 mouse spleen cells after 24 hrs by ELISA; type: cell-based
T2 sequence (whole entry): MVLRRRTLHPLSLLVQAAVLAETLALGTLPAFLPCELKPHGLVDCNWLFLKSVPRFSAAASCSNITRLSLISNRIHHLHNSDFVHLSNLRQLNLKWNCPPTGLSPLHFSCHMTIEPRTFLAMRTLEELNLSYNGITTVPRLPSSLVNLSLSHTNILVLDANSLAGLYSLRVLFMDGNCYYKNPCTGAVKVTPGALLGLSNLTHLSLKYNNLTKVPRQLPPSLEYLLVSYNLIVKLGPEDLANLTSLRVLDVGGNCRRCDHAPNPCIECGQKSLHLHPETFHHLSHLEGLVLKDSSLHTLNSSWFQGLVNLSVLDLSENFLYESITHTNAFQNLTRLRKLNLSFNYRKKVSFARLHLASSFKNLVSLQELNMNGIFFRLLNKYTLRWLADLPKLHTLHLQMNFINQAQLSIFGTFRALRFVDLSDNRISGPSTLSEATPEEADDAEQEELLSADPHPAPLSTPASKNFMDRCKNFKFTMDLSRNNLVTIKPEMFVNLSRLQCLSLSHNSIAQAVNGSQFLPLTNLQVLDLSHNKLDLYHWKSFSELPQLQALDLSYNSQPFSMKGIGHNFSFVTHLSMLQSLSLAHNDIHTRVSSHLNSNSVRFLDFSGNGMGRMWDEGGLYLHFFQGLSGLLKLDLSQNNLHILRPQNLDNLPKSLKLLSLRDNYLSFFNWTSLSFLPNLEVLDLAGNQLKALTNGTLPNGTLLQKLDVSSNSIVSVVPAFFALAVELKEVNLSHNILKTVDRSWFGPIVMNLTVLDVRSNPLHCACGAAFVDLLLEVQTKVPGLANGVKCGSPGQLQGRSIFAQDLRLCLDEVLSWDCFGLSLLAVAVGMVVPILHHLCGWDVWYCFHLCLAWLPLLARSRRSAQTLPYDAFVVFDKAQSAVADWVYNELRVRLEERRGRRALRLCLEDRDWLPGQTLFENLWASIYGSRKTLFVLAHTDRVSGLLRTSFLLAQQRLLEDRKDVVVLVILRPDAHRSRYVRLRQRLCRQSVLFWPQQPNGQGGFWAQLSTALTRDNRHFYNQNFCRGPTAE
Summary of the method: (§1)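 C57BL/6 mouse spleen cells were cultured with agonists at 0.1, 0.3, 1, 3 and 10 μg/mL for 24 h. Secreted IL-12 and IL-6 in the supernatants were measured by ELISA. Values are averages of triplicate wells from one representative of at least two independent experiments.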

[4] = molecular target: T2, Toll-like receptor 9 (Mus musculus); experiment: Induction of TLR9-mediated IL6 production in C57BL/6 mouse spleen cells after 24 hrs by ELISA; type: cell-based; summary of the method: as §1
[5] = molecular target: T2, Toll-like receptor 9 (Mus musculus); experiment: Activation of mouse TLR9 expressed in HEK293 cells assessed as induction of NF-kappaB activity after 18 hrs by SEAP assay; type: cell-based
Summary of the method: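 HEK293 cells stably expressing mouse TLR9 were grown in DMEM with 10% heat-inactivated FBS. At 80% confluence they were transiently transfected with a SEAP reporter plasmid (100 ng/well, lipofectamine) for 6 h. Medium was then replaced and agonists were added for 18 h. Supernatant SEAP was read with QuantiBlue substrate at 620-645 nm. Results are expressed as fold NF-κB activity over PBS control.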

- Activity [2]: Dose-dependent effect
- Activity [3]: Dose-dependent effect
- Activity [4]: Dose-dependent effect
- Activity [5]: Dose-dependent effect
Compound: Cc1cn([C@H]2C[C@H](OCCn3c(=O)n(CCO)c(=O)n(CCOP(=O)(S)O[C@H]4C[C@H](n5cc(C)c(=O)[nH]c5=O)O[C@@H]4COP(=O)(S)O[C@H]4[C@@H](O)[C@H](n5ccc(N)nc5=O)O[C@@H]4COP(=O)(S)O[C@H]4C[C@H](n5cc(C)c(=O)[nH]c5=O)O[C@@H]4COP(=O)(S)O[C@H]4C[C@H](n5cc(C)c(=O)[nH]c5=O)O[C@@H]4COP(=O)(S)O[C@H]4C[C@H](n5ccc6c(=O)[nH]c(N)nc65)O[C@@H]4COP(=O)(S)O[C@H]4[C@@H](O)[C@H](n5ccc(N)nc5=O)O[C@@H]4COP(=O)(S)O[C@H]4C[C@H](n5cc(C)c(=O)[nH]c5=O)O[C@@H]4COP(=O)(S)O[C@H]4[C@@H](O)[C@H](n5cnc6c(=O)[nH]c(N)nc65)O[C@@H]4COP(=O)(S)O[C@H]4C[C@H](n5cc(C)c(=O)[nH]c5=O)O[C@@H]4COP(=O)(S)O[C@H]4[C@@H](O)[C@H](n5ccc(N)nc5=O)O[C@@H]4COP(=O)(S)O[C@H]4C[C@H](n5cc(C)c(=O)[nH]c5=O)O[C@@H]4CO)c3=O)[C@@H](COP(=O)(S)O[C@H]3[C@@H](O)[C@H](n4ccc(N)nc4=O)O[C@@H]3COP(=O)(S)O[C@H]3C[C@H](n4cc(C)c(=O)[nH]c4=O)O[C@@H]3COP(=O)(S)O[C@H]3C[C@H](n4cc(C)c(=O)[nH]c4=O)O[C@@H]3COP(=O)(S)O[C@H]3C[C@H](n4ccc5c(=O)[nH]c(N)nc54)O[C@@H]3COP(=O)(S)O[C@H]3[C@@H](O)[C@H](n4ccc(N)nc4=O)O[C@@H]3COP(=O)(S)O[C@H]3C[C@H](n4cc(C)c(=O)[nH]c4=O)O[C@@H]3COP(=O)(S)O[C@H]3[C@@H](O)[C@H](n4cnc5c(=O)[nH]c(N)nc54)O[C@@H]3COP(=O)(S)O[C@H]3C[C@H](n4cc(C)c(=O)[nH]c4=O)O[C@@H]3COP(=O)(S)O[C@H]3[C@@H](O)[C@H](n4ccc(N)nc4=O)O[C@@H]3COP(=O)(S)O[C@H]3C[C@H](n4cc(C)c(=O)[nH]c4=O)O[C@@H]3CO)O2)c(=O)[nH]c1=O (stereo not given in full)
- Activity [1]: Active
